Tests used:
Type in all cases: functional
Aspergillus niger [1] = assay: Antifungal activity against Aspergillus niger at 1000 ug after 24 hrs by paper disc technique relative to control
Summary of the method: (§1)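 Potato dextrose agar plates: sterilized base layer overlaid with seeded medium (cooled to 40 °C, spore suspension from ten-day cultures of A. niger, A. flavus, P. notatum and Rhizopus species added), chilled before use. Disc diffusion, incubation at 28 °C; zone read after 24 h from disc centre. I% = (C − T)/C × 100 (C, zone diameter in check; […]). Fluconazole (500 and 1000 µg/ml) as standard.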

Penicillium chrysogenum [2] = assay: Antifungal activity against Penicillium notatum sp. at 500 ug after 24 hrs by paper disc technique relative to control; summary of the method: as §1
Aspergillus flavus [3] = assay: Antifungal activity against Aspergillus flavus at 500 ug after 24 hrs by paper disc technique; conditions: read-out: IZ; summary of the method: as §1
Aspergillus flavus [4] = assay: Antifungal activity against Aspergillus flavus at 1000 ug after 24 hrs by paper disc technique relative to control; summary of the method: as §1
Rhizopus [5] = assay: Antifungal activity against Rhizopus sp. at 500 ug after 24 hrs by paper disc technique relative to control; summary of the method: as §1
Rhizopus [6] = assay: Antifungal activity against Rhizopus sp. at 1000 ug after 24 hrs by paper disc technique relative to control; summary of the method: as §1
Aspergillus niger [7] = assay: Antifungal activity against Aspergillus niger at 1000 ug after 24 hrs by paper disc technique; conditions: read-out: IZ; summary of the method: as §1
Aspergillus flavus [8] = assay: Antifungal activity against Aspergillus flavus at 500 ug after 24 hrs by paper disc technique relative to control; summary of the method: as §1
Rhizopus [9] = assay: Antifungal activity against Rhizopus sp. at 1000 ug after 24 hrs by paper disc technique; conditions: read-out: IZ; summary of the method: as §1
Penicillium chrysogenum [10] = assay: Antifungal activity against Penicillium notatum sp. at 1000 ug after 24 hrs by paper disc technique relative to control; summary of the method: as §1
Rhizopus [11] = assay: Antifungal activity against Rhizopus sp. at 500 ug after 24 hrs by paper disc technique; conditions: read-out: IZ; summary of the method: as §1
Aspergillus niger [12] = assay: Antifungal activity against Aspergillus niger at 500 ug after 24 hrs by paper disc technique; conditions: read-out: IZ; summary of the method: as §1
Penicillium chrysogenum [13] = assay: Antifungal activity against Penicillium notatum sp. at 500 ug after 24 hrs by paper disc technique; conditions: read-out: IZ; summary of the method: as §1
Penicillium chrysogenum [14] = assay: Antifungal activity against Penicillium notatum sp. at 1000 ug after 24 hrs by paper disc technique; conditions: read-out: IZ; summary of the method: as §1
Aspergillus niger [15] = assay: Antifungal activity against Aspergillus niger at 500 ug after 24 hrs by paper disc technique relative to control; summary of the method: as §1
Aspergillus flavus [16] = assay: Antifungal activity against Aspergillus flavus at 1000 ug after 24 hrs by paper disc technique; conditions: read-out: IZ; summary of the method: as §1

Row | SMILES | Activity (Aspergillus niger [1]) | Activity (Penicillium chrysogenum [2]) | zone of inhibition at 500 µg/disc (Aspergillus flavus [3]) | Activity (Aspergillus flavus [4]) | Activity (Rhizopus [5]) | Activity (Rhizopus [6]) | zone of inhibition at 1000 µg/disc (Aspergillus niger [7]) | Activity (Aspergillus flavus [8]) | zone of inhibition at 1000 µg/disc (Rhizopus [9]) | Activity (Penicillium chrysogenum [10]) | zone of inhibition at 500 µg/disc (Rhizopus [11]) | zone of inhibition at 500 µg/disc (Aspergillus niger [12]) | zone of inhibition at 500 µg/disc (Penicillium chrysogenum [13]) | zone of inhibition at 1000 µg/disc (Penicillium chrysogenum [14]) | Activity (Aspergillus niger [15]) | zone of inhibition at 1000 µg/disc (Aspergillus flavus [16])
1 | C1=Nn2c(nnc2-c2ccccc2)Nc2nc3ccccc3cc21 | 71.66% | 73.33% | 32 mm | 70% | 50% | 50% | 43 mm | 53.33% | 30 mm | 90% | 30 mm | 39 mm | 44 mm | 54 mm | 53.33% | 45 mm
2 | OC(Cn1cncn1)(Cn1cncn1)c1ccc(F)cc1F [FLUCONAZOLE] | 80% | 86.66% | 35 mm | 70% | 63.33% | 70% | 48 mm | 58.33% | 42 mm | 90% | 38 mm | 42 mm | 52 mm | 54 mm | 70% | 42 mm
3 | Cc1ccc2nc3c(cc2c1)C=Nn1c(nnc1-c1ccccc1Cl)N3 | 71.66% | 73.33% | 42 mm | 53.33% | 46.66% | 53.33% | 43 mm | 70.66% | 32 mm | 70% | 28 mm | 24 mm | 44 mm | 42 mm | 40% | 32 mm
4 | Cc1ccc2nc3c(cc2c1)C=Nn1c(nnc1-c1ccc([N+](=O)[O-])cc1)N3 | 66.66% | 80% | 43 mm | 81.66% | 33.33% | 50% | 40 mm | 71.66% | 30 mm | 70% | 20 mm | 34 mm | 48 mm | 42 mm | 56.66% | 49 mm
5 | O=[N+]([O-])c1ccc(-c2nnc3n2N=Cc2cc4ccccc4nc2N3)cc1 | 63.33% | 71.66% | 36 mm | 60% | 41.66% | 43.33% | 38 mm | 60% | 26 mm | 86.66% | 25 mm | 22 mm | 43 mm | 52 mm | 33.33% | 36 mm
